Key:
[1] = target: PI3-kinase p110-alpha/p85-alpha (Homo sapiens, UniProt P42336); assay: Inhibition of recombinant human full length N-terminal His-tagged p110alpha/p85alpha expressed in baculovirus expression system measured after 60 mins in presence of ATP by ATP-competitive binding assay
Summary of the method: (§1)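 SelectScreen ATP-competitive assay using 10-point titration with 1 μM top final compound concentration. Kinase, substrate and ATP mixed in 30 mM HEPES buffer and reacted 60 min. IC50 taken as the mean of three independent experiments.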

[2] = target: PI3-kinase p110-delta/p85-alpha (Homo sapiens, UniProt O00329); assay: Inhibition of recombinant human full length His-tagged p110delta/p85alpha expressed in baculovirus expression system measured after 60 mins in presence of ATP by ATP-competitive binding assay; summary of the method: as §1
PI3-kinase p110-delta/p85-alpha, sequence (P27986 whole entry): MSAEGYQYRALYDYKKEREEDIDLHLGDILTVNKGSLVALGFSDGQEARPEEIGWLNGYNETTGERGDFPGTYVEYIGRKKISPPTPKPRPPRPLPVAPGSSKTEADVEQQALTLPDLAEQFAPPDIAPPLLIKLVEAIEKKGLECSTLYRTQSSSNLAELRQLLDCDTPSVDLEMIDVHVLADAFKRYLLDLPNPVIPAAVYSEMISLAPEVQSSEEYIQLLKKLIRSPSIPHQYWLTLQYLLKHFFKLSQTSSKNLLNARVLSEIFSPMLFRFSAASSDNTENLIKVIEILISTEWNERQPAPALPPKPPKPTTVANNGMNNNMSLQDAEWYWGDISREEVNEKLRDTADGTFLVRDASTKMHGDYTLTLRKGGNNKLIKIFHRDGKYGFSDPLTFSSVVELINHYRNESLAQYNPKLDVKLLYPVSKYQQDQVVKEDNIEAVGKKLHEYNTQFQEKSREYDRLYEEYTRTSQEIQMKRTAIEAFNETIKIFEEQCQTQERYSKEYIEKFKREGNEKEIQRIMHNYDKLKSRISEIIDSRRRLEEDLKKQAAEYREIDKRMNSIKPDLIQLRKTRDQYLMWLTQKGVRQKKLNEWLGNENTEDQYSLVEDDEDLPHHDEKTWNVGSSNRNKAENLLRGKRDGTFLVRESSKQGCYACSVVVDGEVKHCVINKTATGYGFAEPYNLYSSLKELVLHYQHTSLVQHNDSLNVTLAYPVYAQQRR
PI3-kinase p110-delta/p85-alpha, sequence (O00329 whole entry): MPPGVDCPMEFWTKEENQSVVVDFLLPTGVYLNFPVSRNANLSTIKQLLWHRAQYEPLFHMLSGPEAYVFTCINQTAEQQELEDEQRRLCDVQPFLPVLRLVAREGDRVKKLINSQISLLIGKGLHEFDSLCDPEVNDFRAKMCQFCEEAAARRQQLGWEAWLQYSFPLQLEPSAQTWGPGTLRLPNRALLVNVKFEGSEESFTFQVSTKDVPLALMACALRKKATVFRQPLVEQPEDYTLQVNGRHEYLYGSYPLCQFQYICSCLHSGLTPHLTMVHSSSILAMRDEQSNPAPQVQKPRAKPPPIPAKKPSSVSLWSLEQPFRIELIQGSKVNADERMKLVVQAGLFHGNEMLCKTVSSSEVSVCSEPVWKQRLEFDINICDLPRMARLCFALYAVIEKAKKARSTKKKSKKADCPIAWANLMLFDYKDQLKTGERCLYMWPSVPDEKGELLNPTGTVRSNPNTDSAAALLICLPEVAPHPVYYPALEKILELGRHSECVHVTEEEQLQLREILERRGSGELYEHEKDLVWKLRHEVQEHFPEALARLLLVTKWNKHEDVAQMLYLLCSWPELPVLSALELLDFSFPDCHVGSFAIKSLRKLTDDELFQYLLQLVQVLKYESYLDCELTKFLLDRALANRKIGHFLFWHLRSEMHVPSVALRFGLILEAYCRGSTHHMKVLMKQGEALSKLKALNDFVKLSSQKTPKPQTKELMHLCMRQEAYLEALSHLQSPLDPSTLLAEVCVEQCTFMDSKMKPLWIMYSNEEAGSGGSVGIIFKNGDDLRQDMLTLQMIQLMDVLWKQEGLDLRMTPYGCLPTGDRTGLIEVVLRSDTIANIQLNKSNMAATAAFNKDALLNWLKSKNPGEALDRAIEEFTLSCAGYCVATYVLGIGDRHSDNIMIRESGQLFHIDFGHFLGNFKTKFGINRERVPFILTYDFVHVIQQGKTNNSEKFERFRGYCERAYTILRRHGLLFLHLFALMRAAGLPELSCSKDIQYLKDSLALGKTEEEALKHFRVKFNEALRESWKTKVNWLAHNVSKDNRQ

MOLT-4 = assay: Antiproliferative activity against human MOLT-4 cells assessed as cell viability at 20 uM by CellTiter-Glo luminescent cell viability assay (reference value: 100%); type: functional; details: read-out: Activity
SU-DHL-5 = assay: Antiproliferative activity against human SU-DHL-5 cells assessed as cell viability at 10 uM by CellTiter-Glo luminescent cell viability assay (reference value: 100%); type: functional; details: read-out: Activity
[3] = target: Phosphatidylinositol 4,5-bisphosphate 3-kinase catalytic subunit gamma isoform (Homo sapiens, UniProt P48736); assay: Inhibition of recombinant human full length His-tagged p110gamma expressed in baculovirus expression system measured after 60 mins in presence of ATP by ATP-competitive binding assay; summary of the method: as §1
Phosphatidylinositol 4,5-bisphosphate 3-kinase catalytic subunit gamma isoform, sequence (P48736 whole entry, canonical isoform): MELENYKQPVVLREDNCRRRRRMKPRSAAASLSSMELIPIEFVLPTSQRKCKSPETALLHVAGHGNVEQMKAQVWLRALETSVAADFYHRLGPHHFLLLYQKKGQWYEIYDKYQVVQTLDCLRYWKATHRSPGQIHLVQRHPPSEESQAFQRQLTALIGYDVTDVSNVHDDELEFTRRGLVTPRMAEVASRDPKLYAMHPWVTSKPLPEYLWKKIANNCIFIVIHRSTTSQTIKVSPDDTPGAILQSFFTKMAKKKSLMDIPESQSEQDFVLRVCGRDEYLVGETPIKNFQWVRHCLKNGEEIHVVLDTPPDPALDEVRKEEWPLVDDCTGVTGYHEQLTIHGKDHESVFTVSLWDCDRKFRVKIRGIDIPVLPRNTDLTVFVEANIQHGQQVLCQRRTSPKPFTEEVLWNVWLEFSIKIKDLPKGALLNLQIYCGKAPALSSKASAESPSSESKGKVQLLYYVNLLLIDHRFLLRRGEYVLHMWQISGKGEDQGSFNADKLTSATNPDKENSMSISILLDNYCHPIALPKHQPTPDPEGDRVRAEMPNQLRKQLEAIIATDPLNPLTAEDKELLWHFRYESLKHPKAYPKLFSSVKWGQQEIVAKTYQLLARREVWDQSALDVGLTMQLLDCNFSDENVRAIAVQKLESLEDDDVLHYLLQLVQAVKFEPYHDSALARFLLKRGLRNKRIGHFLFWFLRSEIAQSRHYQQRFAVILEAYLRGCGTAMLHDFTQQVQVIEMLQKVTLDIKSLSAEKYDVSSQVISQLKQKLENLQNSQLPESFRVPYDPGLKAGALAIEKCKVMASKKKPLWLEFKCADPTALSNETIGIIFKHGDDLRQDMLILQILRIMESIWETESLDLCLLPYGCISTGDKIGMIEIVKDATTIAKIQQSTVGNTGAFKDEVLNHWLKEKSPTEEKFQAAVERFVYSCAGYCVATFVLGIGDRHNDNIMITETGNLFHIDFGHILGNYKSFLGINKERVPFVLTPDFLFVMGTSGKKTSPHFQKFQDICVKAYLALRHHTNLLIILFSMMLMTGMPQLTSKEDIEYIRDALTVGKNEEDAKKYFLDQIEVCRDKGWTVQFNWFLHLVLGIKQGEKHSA

Homo sapiens = species: Homo sapiens; assay: Selectivity ratio of IC50 for recombinant human full length His-tagged p110gamma expressed in baculovirus expression system to IC50 for recombinant human full length His-tagged p110delta/p85alpha expressed in baculovirus expression system
[4] = target: Phosphatidylinositol 4,5-bisphosphate 3-kinase catalytic subunit beta isoform (Homo sapiens, UniProt P42338); assay: Inhibition of recombinant human full length His-tagged p110beta expressed in baculovirus expression system measured after 60 mins in presence of ATP by ATP-competitive binding assay; summary of the method: as §1
Phosphatidylinositol 4,5-bisphosphate 3-kinase catalytic subunit beta isoform, sequence (P42338 whole entry, canonical isoform): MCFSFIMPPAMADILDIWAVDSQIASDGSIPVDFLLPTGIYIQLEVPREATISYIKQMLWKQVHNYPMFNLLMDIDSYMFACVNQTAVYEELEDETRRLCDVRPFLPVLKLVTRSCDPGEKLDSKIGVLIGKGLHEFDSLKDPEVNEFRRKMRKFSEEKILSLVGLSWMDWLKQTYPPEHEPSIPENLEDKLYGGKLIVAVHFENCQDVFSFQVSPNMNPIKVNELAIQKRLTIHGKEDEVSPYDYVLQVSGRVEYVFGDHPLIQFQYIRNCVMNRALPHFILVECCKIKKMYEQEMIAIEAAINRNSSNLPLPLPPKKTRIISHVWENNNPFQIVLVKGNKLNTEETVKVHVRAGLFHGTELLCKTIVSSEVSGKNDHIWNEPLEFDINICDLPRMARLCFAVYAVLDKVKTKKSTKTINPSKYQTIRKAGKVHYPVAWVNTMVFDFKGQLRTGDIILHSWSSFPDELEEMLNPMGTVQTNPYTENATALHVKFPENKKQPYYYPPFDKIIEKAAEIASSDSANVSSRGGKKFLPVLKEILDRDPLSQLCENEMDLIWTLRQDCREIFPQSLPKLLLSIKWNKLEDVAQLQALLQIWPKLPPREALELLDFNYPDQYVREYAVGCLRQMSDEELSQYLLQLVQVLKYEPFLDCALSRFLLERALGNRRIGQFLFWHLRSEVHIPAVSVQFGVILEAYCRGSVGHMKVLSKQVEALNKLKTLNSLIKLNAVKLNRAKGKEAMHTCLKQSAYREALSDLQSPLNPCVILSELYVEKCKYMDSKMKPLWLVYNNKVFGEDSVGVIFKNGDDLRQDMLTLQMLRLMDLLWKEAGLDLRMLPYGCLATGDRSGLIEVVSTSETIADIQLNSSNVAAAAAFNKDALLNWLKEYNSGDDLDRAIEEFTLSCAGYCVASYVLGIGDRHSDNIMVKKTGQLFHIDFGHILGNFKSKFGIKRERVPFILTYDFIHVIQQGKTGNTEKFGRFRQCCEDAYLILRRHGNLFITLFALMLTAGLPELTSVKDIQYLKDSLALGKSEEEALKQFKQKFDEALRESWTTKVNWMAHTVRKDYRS

PI3-kinase p110-alpha/p85-alpha, sequence (P27986 whole entry): as the sequence (P27986 whole entry) above
PI3-kinase p110-alpha/p85-alpha, sequence (P42336 whole entry): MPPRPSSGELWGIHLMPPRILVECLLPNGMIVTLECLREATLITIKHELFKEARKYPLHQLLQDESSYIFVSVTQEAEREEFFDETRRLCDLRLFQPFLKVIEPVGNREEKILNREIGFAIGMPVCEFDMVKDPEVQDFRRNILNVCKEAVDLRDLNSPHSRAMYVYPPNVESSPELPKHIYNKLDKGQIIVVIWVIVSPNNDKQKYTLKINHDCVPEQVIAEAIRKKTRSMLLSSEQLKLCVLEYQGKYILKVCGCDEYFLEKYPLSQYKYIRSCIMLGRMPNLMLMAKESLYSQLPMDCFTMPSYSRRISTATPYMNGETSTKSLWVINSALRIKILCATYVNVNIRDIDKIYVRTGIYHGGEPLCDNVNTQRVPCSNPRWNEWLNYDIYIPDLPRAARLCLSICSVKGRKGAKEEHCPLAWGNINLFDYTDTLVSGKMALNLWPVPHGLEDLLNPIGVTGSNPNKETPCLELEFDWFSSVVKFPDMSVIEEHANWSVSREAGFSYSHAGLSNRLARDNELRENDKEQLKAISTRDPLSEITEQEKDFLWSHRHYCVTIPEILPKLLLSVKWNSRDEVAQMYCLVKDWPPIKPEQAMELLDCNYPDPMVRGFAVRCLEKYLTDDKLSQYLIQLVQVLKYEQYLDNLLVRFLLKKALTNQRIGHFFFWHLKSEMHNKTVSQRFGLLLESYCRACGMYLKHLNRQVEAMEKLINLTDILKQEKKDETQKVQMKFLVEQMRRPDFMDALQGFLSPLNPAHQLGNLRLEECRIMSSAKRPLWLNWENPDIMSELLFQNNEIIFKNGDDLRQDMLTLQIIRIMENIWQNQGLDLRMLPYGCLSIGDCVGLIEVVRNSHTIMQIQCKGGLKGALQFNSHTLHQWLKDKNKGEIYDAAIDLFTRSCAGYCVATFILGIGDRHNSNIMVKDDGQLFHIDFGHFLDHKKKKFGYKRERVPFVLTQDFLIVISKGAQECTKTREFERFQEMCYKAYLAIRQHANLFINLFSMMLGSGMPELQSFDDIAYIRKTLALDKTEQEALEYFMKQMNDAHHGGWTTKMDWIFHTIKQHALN

`CCC[C@H](Nc1ncnc2nc[nH]c12)c1nc2cccc(C(F)(F)F)c2c(=O)n1-c1ccccc1` showed an IC50 [1] of 326 nM, an IC50 [2] of 3.23 nM and a viability at 20 µM (MOLT-4) of 52.2%. For the same compound, the viability at 10 µM (SU-DHL-5) was 36.4%, the IC50 [3] was 56.3 nM and the Ratio IC50 (Homo sapiens) was 17.4. It also gave an IC50 [4] greater than 1000 nM.

Work on `O=c1c2c(Cl)cccc2nc([C@@H](Nc2ncnc3nc[nH]c23)C2CC2)n1-c1ccccc1` yielded an IC50 [1] of 205 nM, an IC50 [2] of 0.6 nM and a viability at 20 µM (MOLT-4) of 56.5%. For the same compound, the viability at 10 µM (SU-DHL-5) was 36.7%, the IC50 [3] was 10.4 nM and the Ratio IC50 (Homo sapiens) was 17.3. For the same compound, the IC50 [4] was 87.6 nM.

`O=c1c2c(Cl)cccc2nc([C@@H](Nc2ncnc3nc[nH]c23)C2CCC2)n1-c1ccccc1` was tested, and the IC50 [1] was 490 nM, the IC50 [2] was 1.7 nM and the viability at 20 µM (MOLT-4) was 54.7%. It also gave a viability at 10 µM (SU-DHL-5) of 52.8%, an IC50 [3] of 63.8 nM and a Ratio IC50 (Homo sapiens) of 37.5. The IC50 [4] was 470 nM.

Compound `CC(C)[C@H](Nc1ncnc2nc[nH]c12)c1nc2cccc(F)c2c(=O)n1-c1ccccc1` has an IC50 [1] of 878 nM, an IC50 [2] of 1.82 nM and a viability at 20 µM (MOLT-4) of 86.2%. For the same compound, the viability at 10 µM (SU-DHL-5) was 63.4%, the IC50 [3] was 313 nM and the Ratio IC50 (Homo sapiens) was 172. The IC50 [4] was 1670 nM.

`C[C@H](Nc1ncnc2nc[nH]c12)c1nc2cccc(N)c2c(=O)n1-c1ccccc1` was tested, and the IC50 [1] was 127 nM, the IC50 [2] was 0.4 nM and the viability at 20 µM (MOLT-4) was 80.9%. For the same compound, the viability at 10 µM (SU-DHL-5) was 36.9%, the IC50 [3] was 7.5 nM and the Ratio IC50 (Homo sapiens) was 18.8. The IC50 [4] was 250 nM.

`CCC[C@H](Nc1ncnc2nc[nH]c12)c1nc2cccc(Cl)c2c(=O)n1-c1ccccc1` gave an IC50 [1] of 301 nM, an IC50 [2] of 0.5 nM and a viability at 20 µM (MOLT-4) of 24.7%. It also gave a viability at 10 µM (SU-DHL-5) of 29.3%, an IC50 [3] of 18.3 nM and a Ratio IC50 (Homo sapiens) of 36.6. It also gave an IC50 [4] of 129 nM.

`C[C@H](Nc1ncnc2nc[nH]c12)c1nc2cccc(F)c2c(=O)n1-c1ccccc1` showed an IC50 [1] of 152 nM, an IC50 [2] of 0.5 nM and a viability at 20 µM (MOLT-4) of 63.7%. For the same compound, the viability at 10 µM (SU-DHL-5) was 46.1%, the IC50 [3] was 15.3 nM and the Ratio IC50 (Homo sapiens) was 30.6. For the same compound, the IC50 [4] was 145 nM.

In the case of `O=c1c2cc(F)ccc2nc([C@@H](Nc2ncnc3nc[nH]c23)C2CC2)n1-c1ccccc1`, the IC50 [1] is reported as 295 nM, the IC50 [2] is reported as 1.09 nM and the viability at 20 µM (MOLT-4) is reported as 68.1%. It also gave a viability at 10 µM (SU-DHL-5) of 24.4%, an IC50 [3] of 29.2 nM and a Ratio IC50 (Homo sapiens) of 26.8. For the same compound, the IC50 [4] was 200 nM.

In the case of `CCC[C@H](Nc1ncnc2nc[nH]c12)c1nc2cccc(F)c2c(=O)n1-c1ccccc1`, the IC50 [1] is reported as 385 nM, the IC50 [2] is reported as 1.08 nM and the viability at 20 µM (MOLT-4) is reported as 60.7%. For the same compound, the viability at 10 µM (SU-DHL-5) was 34.4%, the IC50 [3] was 72.2 nM and the Ratio IC50 (Homo sapiens) was 66.8. The IC50 [4] was 440 nM.

Work on `CC(C)[C@H](Nc1ncnc2nc[nH]c12)c1nc2cccc(Cl)c2c(=O)n1-c1ccccc1` yielded an IC50 [1] of 356 nM, an IC50 [2] of 0.5 nM and a viability at 20 µM (MOLT-4) of 56.4%. For the same compound, the viability at 10 µM (SU-DHL-5) was 29.7%, the IC50 [3] was 62.5 nM and the Ratio IC50 (Homo sapiens) was 125. For the same compound, the IC50 [4] was 1040 nM.

In the case of `O=c1c2c(F)cccc2nc([C@@H](Nc2ncnc3nc[nH]c23)C2CCC2)n1-c1ccccc1`, the IC50 [1] is reported as 879 nM, the IC50 [2] is reported as 2.05 nM and the viability at 20 µM (MOLT-4) is reported as 76.5%. For the same compound, the viability at 10 µM (SU-DHL-5) was 43%, the IC50 [3] was 155 nM and the Ratio IC50 (Homo sapiens) was 75.6. For the same compound, the IC50 [4] was 854 nM.

Compound `CC[C@H](Nc1ncnc2nc[nH]c12)c1nc2cccc(N)c2c(=O)n1-c1ccccc1` has an IC50 [1] of 475 nM, an IC50 [2] of 1.3 nM and a viability at 20 µM (MOLT-4) of 83.6%. The viability at 10 µM (SU-DHL-5) was 45.8%, the IC50 [3] was 24.7 nM and the Ratio IC50 (Homo sapiens) was 19. The IC50 [4] was 287 nM.

`Nc1cccc2nc([C@@H](Nc3ncnc4nc[nH]c34)C3CC3)n(-c3ccccc3)c(=O)c12` showed an IC50 [1] of 369 nM, an IC50 [2] of 1.07 nM and a viability at 20 µM (MOLT-4) of 65.8%. It also gave a viability at 10 µM (SU-DHL-5) of 23.5%, an IC50 [3] of 24.7 nM and a Ratio IC50 (Homo sapiens) of 23.1. It also gave an IC50 [4] of 562 nM.
